Only some compounds are listed: those with a hit (about 3.8% of all), similar ones and a draw of the others.
KCNK3 block = human KCNK3 channel inhibitors, primary screen, CHO cells, FluxOR thallium flux, B-score; Potassium channel subfamily K member 3 (Homo sapiens), O14649; FluxOR fluorescence; hits give low values; B-score at 10 µM; hit rate 0.84% among 340,000; AID 602410, 2012;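 active = B-score under library mean minus 4 SD, starting fluorescence ratio at most library mean plus 5 SD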;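 also: more negative B-score means stronger inhibition of thallium flux through KCNK3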
Kir21 inh = inhibitors of mouse Kir2.1 inward-rectifier potassium channel. HEK293-Kir2.1, FluxOR thallium flux fluorescence; hits give low values. B-score at 10 µM. hit rate 0.85% among 310,000. AID 1672, 2009;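 active = fluorescence ratio B-score at or below minus 3 SD of library scores, with starting-brightness B-score within 2 SD, cut at about -4.2 in these data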;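 also: channel flux triggered by added potassium and thallium sulfate stimulus; B-score of peak minus minimum fluorescence over baseline after thallium stimulus; more negative B-score means stronger Kir2.1 block with less thallium influx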
KCNQ1 act = potentiators or activators of KCNQ1 channel, primary screen, cell-based, thallium flux, high-throughput | CHO-K1 KCNQ1, thallium flux FluxOR fluorescence; hits give high values | Potassium voltage-gated channel subfamily KQT member 1 (Homo sapiens), P51787 | hit rate 0.35% among 310,000 | B-score at 10 µM;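 active = fluorescence ratio B-score, a plate-corrected score, at least three library SD, with initial intensity B-score within 5 SD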
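Assay system: CHO-K1 cells stably expressing KCNQ1; Medium: assay buffer with matched DMSO; Also added: K+/Tl+ depolarizing stimulus; Dosing: single dose; Timing: dye 90 min, compound 20 min, room temperature; Measured by: kinetic FluxOR thallium fluorescence, 10-s 1-Hz baseline, 110-s post-stimulus read; Read-out: peak-minus-minimum fluorescence over initial fluorescence, negative-control normalized, B-scored.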
hERG protect = hERG rescue from dofetilide block, primary screen, cell-based, CHO-hERG, FluxOR thallium flux, dofetilide IC70; activation (rescue from dofetilide block), less the hit threshold, % at 10 µM; hit rate 0.51% among 310,000; Voltage-gated inwardly rectifying potassium channel KCNH2 (Homo sapiens), Q12809; dofetilide IC70 present; AID 1511, 2009;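 active = activation above the mean of controls blocked by dofetilide plus 5 SD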;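 also: thallium influx through hERG after potassium depolarization seen as dye fluorescence rise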
KCNQ1 block = inhibitors of human KCNQ1 channel, primary screen, cell-based, thallium flux, high-throughput; hit rate 1.3% among 310,000; CHO-K1 KCNQ1, FluxOR thallium flux fluorescence; hits give high values; Potassium voltage-gated channel subfamily KQT member 1 (Homo sapiens), P51787; AID 2642, 2010; B-score at 10 µM;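 active = compounds whose thallium flux B-score, printed positive for inhibition, exceeds three library SD while starting fluorescence stays within three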;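 also: channel opened by potassium depolarization with thallium stimulus after 20 min compound exposure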
KCNK9 block = KCNK9 potassium channel inhibitors, primary screen, HEK293 cells, thallium flux. Potassium channel subfamily K member 9 (Homo sapiens), Q9NPC2. FluxOR thallium flux fluorescence; hits give low values. B-score at 10 µM. hit rate 1.2% among 310,000. AID 488922, 2010;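 active = ratio B-score over 3 SD below the library mean, with starting fluorescence within 5 SD of its mean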;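 also: negative B-score means less thallium flux so channel inhibition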
Target sequence (Q9NPC2 whole entry, looked up): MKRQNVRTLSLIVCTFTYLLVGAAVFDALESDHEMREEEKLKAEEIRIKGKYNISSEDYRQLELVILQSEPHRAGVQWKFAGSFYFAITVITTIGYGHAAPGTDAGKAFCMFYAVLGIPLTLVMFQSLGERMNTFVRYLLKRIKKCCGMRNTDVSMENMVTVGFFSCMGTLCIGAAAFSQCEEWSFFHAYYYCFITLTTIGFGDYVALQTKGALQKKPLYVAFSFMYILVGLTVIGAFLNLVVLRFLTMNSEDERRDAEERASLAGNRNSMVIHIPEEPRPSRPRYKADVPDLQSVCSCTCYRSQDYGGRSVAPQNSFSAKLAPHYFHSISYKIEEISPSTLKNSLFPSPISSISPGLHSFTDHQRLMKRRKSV
KCNQ1 inh valid = KCNQ1 potassium channel inhibitors, confirmation, cell-based, Tl flux, duplicate | shares compounds with KCNQ1 block | KCNQ1 cell line, FluxOR thallium flux fluorescence | inhibition, % at 10 µM | hit rate 93% among 1,600;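 active = primary screen active, with duplicate mean exceeding buffer control mean plus 3 SD of buffer wells, cut at about 28% in these data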
CHO Tl flux = thallium flux effects in parental CHO cells, counter-screen for KCNQ1 inhibitor project, cell-based, Tl flux | fluorescence ratio (Tl flux) at 10 µM | hit rate 21% among 1,600 | shares compounds with KCNQ1 block | parental CHO-K1, FluxOR thallium flux fluorescence ratio; hits give low values; zero means no signal rise above baseline;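 active = mean of duplicate thallium-flux fluorescence ratios in parental host cells more than 5 SD below the buffer control mean, cut at about 0.38 in these data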;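 also: ratio is peak minus minimum fluorescence divided by baseline fluorescence; actives read low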
KCNQ1 APC inh = KCNQ1 channel inhibitors, confirmation, orthogonal assay, cell-based, automated electrophysiology. shares compounds with KCNQ1 block. KCNQ1-CHO cells, automated patch clamp current. calls only at 10 µM. hit rate 20% among 490. AID 624120, 2012;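 active = KCNQ1 current drop exceeding 3 SD of negative control wells, seen in both duplicate runs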;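 also: steady state current during a 2 s step from -80 to +40 mV; negative values mean current inhibition and positive values mean potentiation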
KCNQ2 inh = KCNQ2 channel inhibition, selectivity assay for KCNQ1 inhibitor project, cell-based | shares compounds with KCNQ1 block | KCNQ2 cells, FluxOR thallium flux fluorescence | inhibition, % at 10 µM | hit rate 71% among 1,600 | AID 651746, 2012;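 active = mean percent inhibition of the KCNQ2 thallium signal more than 5 SD above the buffer-only control wells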;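 also: KCNQ2 expressed in CHO cells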
KCNQ1-KCNE1 inh = KCNQ1/KCNE1 channel inhibition, selectivity assay for KCNQ1 inhibitor project, CHO-K1 cells, thallium flux, FluxOR | hit rate 77% among 1,600 | inhibition, % at 10 µM | FluxOR thallium flux fluorescence | AID 652147, 2013 | shares compounds with KCNQ1 block;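 active = mean percent inhibition of duplicate wells above the buffer-only control mean plus 3 SD of those controls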
Hits are given with their value.

COc1ccc(NS(=O)(=O)c2cn(C)cn2)c(OC)c1 was read as KCNK3 block inactive, Kir21 inh inactive, KCNQ1 act inactive, hERG protect inactive, KCNQ1 block inactive and KCNK9 block inactive.
`COc1cc(C2c3c(oc4ccccc4c3=O)C(=O)N2c2ccc(C)cn2)ccc1O` (stereo not drawn) gave KCNK3 block inactive, Kir21 inh inactive, KCNQ1 act inactive, hERG protect inactive, KCNQ1 block inactive and KCNK9 block inactive.
`O=C(NC1CC1)c1cc2cc(Br)ccc2s1` gave KCNK3 block inactive, Kir21 inh inactive, KCNQ1 act inactive, hERG protect inactive, KCNQ1 block inactive and KCNK9 block inactive.
For O=C(Nc1cccc(F)c1)OC(CN1CCCCC1)C(F)(F)F (stereo not drawn) the results were KCNK3 block inactive, Kir21 inh inactive, KCNQ1 act inactive, hERG protect inactive, KCNQ1 block 7, KCNK9 block inactive, KCNQ1 inh valid 80, CHO Tl flux inactive, KCNQ2 inh 81% and KCNQ1-KCNE1 inh 106%.
For Cc1ccc(C)c(-c2cc(C(=O)Nc3nccs3)c3ccccc3n2)c1 the results were KCNK3 block inactive, Kir21 inh inactive, KCNQ1 act inactive, hERG protect inactive, KCNQ1 block 8, KCNK9 block -7.8, KCNQ1 inh valid 88, CHO Tl flux inactive, KCNQ1 APC inh inactive, KCNQ2 inh 102% and KCNQ1-KCNE1 inh 125%.
CCOC(=O)c1c(C)n(C)c2ccc(OC)c(NC(=O)CN3CCC(C(=O)OCC)CC3)c12 was read as KCNK3 block inactive, Kir21 inh inactive, KCNQ1 act inactive, hERG protect inactive, KCNQ1 block inactive and KCNK9 block inactive.
Clc1ccc(-c2csc(N3CCCCCC3)n2)cc1 was read as KCNK3 block inactive, Kir21 inh inactive, KCNQ1 act inactive, hERG protect inactive, KCNQ1 block 8, KCNK9 block inactive, KCNQ1 inh valid 123.0, CHO Tl flux inactive, KCNQ1 APC inh inactive, KCNQ2 inh 80.7% and KCNQ1-KCNE1 inh 139.5%.
COc1ccccc1/C=C(/C(=O)OCC(=O)Nc1ccc(N(C)C)cc1)c1ccccc1 was read as KCNK3 block inactive, Kir21 inh inactive, KCNQ1 act inactive, hERG protect inactive, KCNQ1 block inactive and KCNK9 block inactive.
`Cc1nccc(-c2cccc(NC(=O)Nc3ccc(Cl)cc3)c2)n1` gave KCNK3 block inactive, Kir21 inh inactive, KCNQ1 act inactive, hERG protect inactive, KCNQ1 block 8, KCNK9 block inactive, KCNQ1 inh valid 92, CHO Tl flux inactive, KCNQ1 APC inh inactive, KCNQ2 inh 67% and KCNQ1-KCNE1 inh 72%.
Screening COc1ccc(Cn2c(=O)[nH]c3cc(C(=O)N4CCN(Cc5ccccc5)CC4)ccc3c2=O)cc1 returned KCNK3 block inactive, Kir21 inh inactive, KCNQ1 act inactive, hERG protect inactive, KCNQ1 block inactive and KCNK9 block inactive.
Screening CC(C)C(=O)Nc1c2c(nn1-c1ccc(F)cc1)CSC2 returned KCNK3 block inactive, Kir21 inh inactive, KCNQ1 act inactive, hERG protect inactive, KCNQ1 block inactive and KCNK9 block inactive.
For O=C(NNC(=O)c1cccc2ccccc12)c1ccc2c(c1)OCO2 the results were KCNK3 block inactive, Kir21 inh inactive, KCNQ1 act inactive, hERG protect inactive, KCNQ1 block inactive and KCNK9 block inactive.
COc1ccccc1COCC(O)CN1CCCCC1CO (stereo not drawn) was read as KCNK3 block inactive, Kir21 inh inactive, KCNQ1 act inactive, hERG protect inactive, KCNQ1 block inactive and KCNK9 block inactive.
Screening CCCCCNC(=O)c1cccc(S(=O)(=O)N2CC3(C)CC2CC(C)(C)C3)c1 (stereo not drawn) returned KCNK3 block inactive, Kir21 inh inactive, KCNQ1 act inactive, hERG protect inactive, KCNQ1 block 7, KCNK9 block inactive, KCNQ1 inh valid 86.5, CHO Tl flux inactive, KCNQ2 inh inactive and KCNQ1-KCNE1 inh 87.5%.
For Cc1ccc(NC(=O)C2CCN(S(=O)(=O)c3ccc4c(c3)NC(=O)C(C)S4)CC2)cc1Cl (stereo not drawn) the results were KCNK3 block inactive, Kir21 inh inactive, KCNQ1 act inactive, hERG protect inactive, KCNQ1 block 17, KCNK9 block inactive, KCNQ1 inh valid 126, CHO Tl flux inactive, KCNQ1 APC inh inactive, KCNQ2 inh 92% and KCNQ1-KCNE1 inh 107%.
`CC(=O)c1ccc(S(=O)(=O)N2CCNC(=O)C2)cc1` gave KCNK3 block inactive.
`CN(C)C1(CNC(=O)C2CCN(S(=O)(=O)c3cc(Cl)ccc3Cl)CC2)CCCCC1` gave KCNK3 block inactive, Kir21 inh inactive, KCNQ1 act inactive, hERG protect inactive, KCNQ1 block inactive and KCNK9 block inactive.
O=C(NCc1ccco1)c1ccc(N2CCCCC2)c([N+](=O)[O-])c1 was read as KCNK3 block inactive, Kir21 inh inactive, KCNQ1 act inactive, hERG protect inactive, KCNQ1 block inactive and KCNK9 block inactive.
For C#CCOCCOCCOCCNc1nc(N2CCN(C(=O)[C@H](CCC(=O)O)n3cc([C@@H](N)[C@H](C)CC)nn3)CC2)nc(N2CCN(C(=O)[C@H](CCCCN)n3cc([C@@H](N)CC(N)=O)nn3)CC2)n1 the results were KCNK3 block inactive.
